# In the library only some 4.6% were active in any assay of this set; here they are far more common.
# TAAR1 antag – human TAAR1 antagonists, primary screen, Fluo-8 calcium fluorescence, CHO RD-HGA16 cells; Trace amine-associated receptor 1 (Homo sapiens), Q96RJ0; antagonist; inhibition, % at 3 µM; 360,000 compounds, 1.5% hits; AID 624466, 2012;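 active = inhibition above a per-plate cutoff, the mean inhibition of test compounds on that plate plus 3 SD, cut at about 49% in these data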
#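 test system = CHO RD-HGA16 cells bearing hTAAR1 | replication = singlicate | controls = DMSO-only wells and EC80 β-PEA-stimulated wells | reagent = EC80 β-phenethylamine stimulus | read-out basis = percent inhibition of PEA-evoked calcium signal, max/basal emission ratio | schedule = seeding 17-24 h prior, 75-min 37 °C, 30-min RT dye loading | signal = kinetic Fluo-8 calcium fluorescence measurement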
# OX1R antag-1 – OX1R (HCRTR1) antagonists, primary screen, fluorescence, CHO/OX1R cells, Fluo-8 calcium, orexin A | inhibition, % at 5 µM | 330,000 compounds, 0.43% hits | Fluo-8 calcium fluorescence;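 active = inhibition above its plate's threshold, mean inhibition of all tested compounds on the plate plus 3 SD, cut at about 37% in these data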
# CHO parental Ca – ATP-evoked calcium signal inhibitors, parental CHO, primary screen, counter-screen for OX1R antagonist project, cell-based, fluorescence, Fluo-8 calcium dye; inhibition, % at 5.6 µM; 330,000 compounds, 0.63% hits; parental CHO-K1, ATP-induced calcium, Fluo-8 fluorescence;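 active = inhibition above that plate's mean sample inhibition plus 3 SD, cut at about 26% in these data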
#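 Assay system – parental CHO cells · Reagent – ATP stimulus · Detection – intracellular calcium via Fluo-8 no-wash fluorescent dye · Evaluation – percent inhibition of ATP-evoked calcium rise, normalized to controls · Controls – ATP wells versus no-ATP DMSO wells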
# OX1R antag-2 – antagonists of human orexin 1 receptor (OX1R) | OX1R-expressing cells, FRET antagonist read-out | inhibition, % at 6.6 µM | 330,000 compounds, 1.8% hits; in the data active = inhibition mostly above about 38%, no sharp cut-off; inactive = mostly below about 40%
# GPR7 antag – GPR7 receptor antagonists, primary screen, cell-based, fluorescence, single concentration; Neuropeptides B/W receptor type 1 (Homo sapiens), P48145; GPR7-expressing cells, fluorescence antagonist assay; inhibition, % at 4.4 µM; 290,000 compounds, 1.1% hits; AID 1861, 2009; in the data active = inhibition above about 16%, passing the limit was not always enough;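 note: cells stimulated with the agonist NPW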
# Target sequence (P48145 whole entry, looked up): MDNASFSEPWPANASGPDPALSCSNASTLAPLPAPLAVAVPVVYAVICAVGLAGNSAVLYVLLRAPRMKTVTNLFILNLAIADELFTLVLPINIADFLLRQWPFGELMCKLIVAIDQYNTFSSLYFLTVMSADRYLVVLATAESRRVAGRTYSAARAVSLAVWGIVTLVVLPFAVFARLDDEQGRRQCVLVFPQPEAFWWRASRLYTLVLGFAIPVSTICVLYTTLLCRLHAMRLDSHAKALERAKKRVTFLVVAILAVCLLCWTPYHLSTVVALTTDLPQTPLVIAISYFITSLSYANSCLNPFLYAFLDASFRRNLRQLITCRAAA
# TAAR1 ag – human TAAR1 agonists, primary screen, Fluo-8 calcium fluorescence, CHO RD-HGA16 cells; 360,000 compounds, 0.99% hits; vehicle wells 0%, saturating PEA agonist 100%; Trace amine-associated receptor 1 (Homo sapiens), Q96RJ0; activation, % at 3 µM;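 active = activation above the mean activation of all test compounds in the run plus 3 SD, cut at about 38% in these data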
#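 System: CHO-derived RD-HGA16 cells with stable Gα16 and human TAAR1 / Times: 17-24 h plating, Fluo-8 75 min 37 °C, 30 min RT / Technique: calcium-sensitive Fluo-8 signal, excitation 470-495, emission 515-575 nm / Measure: % activation relative to PEA EC100 response / Benchmarks: DMSO and PEA EC100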
# OX1R HTRF conf – OX1R (HCRTR1) antagonists, confirmation, cell-based, HTRF | shares compounds with OX1R antag-2 | AID 492964, 2010 | inhibition, % at 6.6 µM | OX1R-expressing cells, HTRF antagonist assay | 1,800 compounds, 49% hits; in the data active = inhibition above about 55%;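 note: CHO cells expressing OX1R stimulated with orexin A at about EC80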
# CHO-K1 HTRF – signal inhibition in parental CHO-K1 cells, counter-screen for OX1R antagonist project, cell-based, HTRF | HTRF counterscreen | AID 493232, 2011 | inhibition, % at 6.6 µM | 1,800 compounds, 48% hits | shares compounds with OX1R antag-2; in the data active = inhibition above about 17%
# A number is an active result; . = inactive; / = not tested or not shown; ! = not active in a repeat.
SMILES,TAAR1 antag,OX1R antag-1,CHO parental Ca,OX1R antag-2,GPR7 antag,TAAR1 ag,OX1R HTRF conf,CHO-K1 HTRF
CCCn1c(SCC(=O)Nc2nnc(-c3ccccc3)s2)nnc1-c1ccccn1,.,.,.,78,.,.,65,.
O=C(OCC#CCSc1nnc(-c2ccc([N+](=O)[O-])cc2)o1)c1cccs1,.,.,.,87,.,.,.,30
Cc1c(Cl)cccc1NC(=O)c1cc(-c2ccccc2O)n[nH]1,.,.,.,81,.,.,.,.
Cc1cnc(C(=O)OCC(=O)c2ccc(F)cc2)cn1,.,.,.,.,.,.,/,/
Cc1nc(NC(=O)c2ccccc2)sc1-c1csc(N)n1,.,.,.,96,.,.,92,.
C=CCC1(CC=C)CCCN1C(=O)c1cc(COc2cccc(OC)c2)on1,.,.,.,.,.,.,/,/
C[C@H](CO)N1C[C@H](C)[C@@H](CN(C)C(=O)Nc2ccccc2)Oc2c(NS(=O)(=O)c3ccc(F)cc3)cccc2C1=O,.,.,.,.,/,.,/,/
Cc1cc(C(=O)Nc2cccc3cccnc23)ccc1[N+](=O)[O-],.,.,.,80,.,.,56,.
c1ccc(CCn2c(SCc3ccccc3)nnc2-c2ccncc2)cc1,.,.,.,101,.,.,.,.
COc1cc2c(=O)n(CCC(=O)NCC3CCCO3)c(=O)n(CC(=O)c3ccc(Cl)cc3)c2cc1OC (stereo not given),.,.,.,93,.,.,.,.
CCN1C(=O)/C(=C2/C=Cc3cc(C)ccc3N2CC)N(C)C1=S,.,.,.,134.2,.,.,.,78.8
C[C@H]1CN([C@@H](C)CO)C(=O)CCCn2cc(nn2)CO[C@@H]1CN(C)C(=O)Nc1ccc(F)cc1,.,/,/,/,/,.,/,/
COc1ccc2c(c1)O/C(=C\c1sccc1C)C2=O,.,.,.,81,.,.,.,.
CC(=O)Nc1ccc(C(=O)NNC(=O)c2cc([N+](=O)[O-])cc([N+](=O)[O-])c2)cc1,.,.,.,80,.,.,.,73
O=C(OC1CCOC1=O)c1cccc(S(=O)(=O)N2CCc3ccccc3C2)c1 (stereo not given),.,.,.,.,.,.,/,/
Cc1ccc2nc3c(cc(C(=O)NCCCn4ccnc4)n3C)c(=O)n2c1,.,.,.,80,.,.,.,30
CCCN(CCC)Cc1c(C(=O)N/N=C/c2cccs2)nnn1-c1nonc1N,.,.,.,.,.,.,/,/
CCCCOc1ccc(-c2cn3ccccc3n2)cc1[N+](=O)[O-],.,.,.,.,.,.,/,/
COC(=O)c1sccc1NC(=O)Nc1cccc(C(C)=O)c1,.,.,.,82,.,.,67,.
Cc1nc(C(F)(F)F)ccc1C(=O)N1CCC1(C)C(=O)Nc1ccc2c(c1)OCO2 (stereo not given),.,/,/,/,/,.,/,/
CCCc1nnc(N2C(=O)c3cccc4cccc(c34)C2=O)s1,.,.,.,103,.,.,.,37
COc1ccc(S(=O)(=O)/N=C2/C=CC(=O)C(C)=C2C)cc1,/,.,.,.,.,/,/,/
O=c1[nH]c2ccc(Cl)cc2c(-c2ccccc2)c1[N+](=O)[O-],.,.,.,80.8,.,.,75.0,.
O=C(/C=C/c1ccc([N+](=O)[O-])cc1)N1CCN(Cc2ccccc2)CC1,.,.,.,.,.,.,/,/
COc1ccccc1NC(=O)CCCCCN1C(=O)c2cccc([N+](=O)[O-])c2C1=O,.,.,.,.,.,.,/,/
CCN(CC)C(=O)c1oc2ccc(S(=O)(=O)N3CCCCCC3)cc2c1C,.,.,.,.,.,.,/,/
Cc1nnc(N/N=C/c2cc(C)n(-c3ccc(F)cc3)c2C)n1N,.,.,.,92,.,.,.,.
O=C(CSc1ccc(-c2cccs2)nn1)c1cccs1,.,.,.,111.3,.,.,95.3,.

# Screening results deposited in PubChem by The Scripps Research Institute Molecular Screening Center.
